From ChEMBL document CHEMBL2375299, “Synthesis and structure-activity relationships of carboxylic acid derivatives of pyridoxal as P2X receptor antagonists” (Bioorg Med Chem, 2013)
Activity calls are given as the source filed them. No cut-off for these calls is given here.

Tests used:
[1] = Selectivity ratio of IC50 for mouse recombinant P2X1 receptor to IC50 for human recombinant P2X3 receptor
P2X purinoceptor 1 [2] = target: T1, P2X purinoceptor 1 (Mus musculus, UniProt P51576); assay: (§1) Antagonist activity at mouse recombinant P2X1 receptor expressed in Xenopus oocytes assessed as inhibition of ATP-induced ion current incubated for 20 mins prior to ATP-induction by two-electrode voltage clamp assay; assay type: cell-based, Oocyte
T1 sequence (P51576 whole entry): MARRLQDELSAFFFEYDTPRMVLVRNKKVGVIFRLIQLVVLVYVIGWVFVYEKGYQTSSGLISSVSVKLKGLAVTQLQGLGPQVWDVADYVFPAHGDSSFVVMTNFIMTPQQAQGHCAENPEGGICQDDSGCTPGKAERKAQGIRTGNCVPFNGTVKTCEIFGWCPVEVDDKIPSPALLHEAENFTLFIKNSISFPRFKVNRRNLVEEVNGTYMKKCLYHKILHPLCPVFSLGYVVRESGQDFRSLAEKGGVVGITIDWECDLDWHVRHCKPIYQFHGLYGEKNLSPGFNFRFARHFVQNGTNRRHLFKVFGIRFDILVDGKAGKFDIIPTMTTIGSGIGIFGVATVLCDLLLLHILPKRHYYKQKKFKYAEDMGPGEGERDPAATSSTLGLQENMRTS
Outline: (§2)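 Defolliculated Xenopus oocytes were injected with mouse P2X1 or human P2X3 cRNA (40 nL, 1 μg/mL), held 24 h at 18 °C in Barth's solution, then stored at 4 °C for up to 12 days. Two-electrode voltage clamp was run at Vh −70 mV with superfusion of Ringer's solution (pH 7.5, 18 °C). Compound was applied 20 min before 2 μM ATP (60–120 s), followed by 20 min washout. Mean ± SEM, n = 4 oocyte batches.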

P2X purinoceptor 3 = target: T2, P2X purinoceptor 3 (Homo sapiens, UniProt P56373); assay: Antagonist activity at human recombinant P2X3 receptor expressed in Xenopus oocytes assessed as inhibition of ATP-induced ion current incubated for 20 mins prior to ATP-induction by two-electrode voltage clamp assay; assay type: cell-based, Oocyte; outline: as §2
T2 sequence (P56373 whole entry): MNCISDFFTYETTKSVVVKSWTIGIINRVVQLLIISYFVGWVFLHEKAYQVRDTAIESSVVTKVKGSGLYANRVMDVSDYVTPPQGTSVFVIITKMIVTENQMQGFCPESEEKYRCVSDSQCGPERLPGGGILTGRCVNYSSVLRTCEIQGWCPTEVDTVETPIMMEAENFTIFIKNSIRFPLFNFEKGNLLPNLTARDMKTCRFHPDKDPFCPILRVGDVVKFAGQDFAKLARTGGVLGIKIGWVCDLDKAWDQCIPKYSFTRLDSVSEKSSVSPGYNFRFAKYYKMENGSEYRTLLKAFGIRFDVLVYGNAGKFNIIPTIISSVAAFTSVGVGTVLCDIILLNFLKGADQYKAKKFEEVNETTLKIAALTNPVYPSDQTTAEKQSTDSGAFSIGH

[3] = target: T3, P2X purinoceptor 3 (Homo sapiens) (UniProt P56373); assay: Antagonist activity at human recombinant P2X3 receptor expressed in Xenopus oocytes assessed as inhibition of ATP-induced ion current at 10 uM incubated for 20 mins prior to ATP-induction by two-electrode voltage clamp assay; assay type: cell-based; settings: Oocyte; outline: as §2
T3 sequence (whole entry): T2 sequence (P56373 whole entry)

[4] = target: T4, P2X purinoceptor 1 (Mus musculus) (UniProt P51576); assay: Antagonist activity at mouse recombinant P2X1 receptor expressed in Xenopus oocytes assessed as inhibition of ATP-induced ion current at 10 uM incubated for 20 mins prior to ATP-induction by two-electrode voltage clamp assay; assay type: cell-based; settings: Oocyte; outline: as §2
T4 sequence (whole entry): T1 sequence (P51576 whole entry)

P2X purinoceptor 7 = target: T5, P2X purinoceptor 7 (Homo sapiens, UniProt Q99572); assay: Antagonist activity at P2X7 receptor (unknown origin)
T5 sequence (Q99572 whole entry): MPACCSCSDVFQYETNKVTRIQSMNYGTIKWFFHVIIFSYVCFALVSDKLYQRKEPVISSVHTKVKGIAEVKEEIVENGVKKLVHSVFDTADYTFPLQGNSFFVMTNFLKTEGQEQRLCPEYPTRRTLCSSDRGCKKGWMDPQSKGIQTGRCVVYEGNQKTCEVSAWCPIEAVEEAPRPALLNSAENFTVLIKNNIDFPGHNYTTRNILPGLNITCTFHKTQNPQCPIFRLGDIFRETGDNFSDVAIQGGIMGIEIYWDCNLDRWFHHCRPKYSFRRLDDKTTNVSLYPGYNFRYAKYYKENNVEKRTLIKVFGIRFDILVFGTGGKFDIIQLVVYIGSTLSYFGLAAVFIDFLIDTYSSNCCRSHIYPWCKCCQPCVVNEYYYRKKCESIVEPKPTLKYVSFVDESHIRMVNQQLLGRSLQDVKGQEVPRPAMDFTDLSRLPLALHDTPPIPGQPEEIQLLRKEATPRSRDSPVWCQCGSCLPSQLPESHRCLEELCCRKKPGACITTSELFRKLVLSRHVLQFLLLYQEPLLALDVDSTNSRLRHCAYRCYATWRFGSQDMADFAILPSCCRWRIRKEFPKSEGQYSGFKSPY

[5] = target: T4, P2X purinoceptor 1 (Mus musculus); assay: Antagonist activity at mouse recombinant P2X1 receptor expressed in Xenopus oocytes assessed as inhibition of ATP-induced ion current at 100 nM incubated for 20 mins prior to ATP-induction by two-electrode voltage clamp assay; assay type: cell-based; settings: Oocyte; outline: as §2
[6] = target: T3, P2X purinoceptor 3 (Homo sapiens); assay: Antagonist activity at human recombinant P2X3 receptor expressed in Xenopus oocytes assessed as inhibition of ATP-induced ion current at 100 nM incubated for 20 mins prior to ATP-induction by two-electrode voltage clamp assay; assay type: cell-based; settings: Oocyte; outline: as §2
[7] = target: T6, P2X purinoceptor 7 (Homo sapiens) (UniProt Q99572); assay: Antagonist activity at human P2X7 receptor expressed in HEK293 cells assessed as inhibition of BzATP-induced ethidium bromide uptake at 10 uM after 120 mins by fluorimetric analysis; assay type: cell-based
T6 sequence (whole entry): T5 sequence (Q99572 whole entry)
Outline: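 HEK293 cells stably expressing hP2X7 were grown in DMEM with 10% FBS, trypsinized and resuspended at 2.5×10^6 cells/mL in HEPES/N-methyl-D-glucamine/KCl/glucose/0.5 mM CaCl2 buffer, pH 7.4, with 100 μM ethidium bromide. Cells were added at 2×10^5 per well to BzATP. After 120 min at 37 °C, ethidium fluorescence was read at ex 530 / em 590 nm.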

[8] = target: T4, P2X purinoceptor 1 (Mus musculus); assay: as §1; assay type: cell-based; settings: Oocyte; outline: as §2
[9] = target: T4, P2X purinoceptor 1 (Mus musculus); assay: Antagonist activity at mouse recombinant P2X1 receptor expressed in Xenopus oocytes assessed as inhibition of ATP-induced ion current incubated for 20 mins prior to ATP-induction measured after compound washout by two-electrode voltage clamp assay; assay type: cell-based; settings: Oocyte
Outline: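 Oocytes expressing mP2X1 were superfused with compound for 20 min before 2 μM ATP. Reversibility was checked by recording the ATP current after washout (20 min wash between ATP applications). Recordings used two-electrode voltage clamp at −70 mV in Ringer's solution, pH 7.5, 18 °C.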

P2X purinoceptor 1 [10] = target: T7, P2X purinoceptor 1 (Homo sapiens, UniProt P51575); assay: Antagonist activity at P2X1 receptor (unknown origin)
T7 sequence (P51575 whole entry): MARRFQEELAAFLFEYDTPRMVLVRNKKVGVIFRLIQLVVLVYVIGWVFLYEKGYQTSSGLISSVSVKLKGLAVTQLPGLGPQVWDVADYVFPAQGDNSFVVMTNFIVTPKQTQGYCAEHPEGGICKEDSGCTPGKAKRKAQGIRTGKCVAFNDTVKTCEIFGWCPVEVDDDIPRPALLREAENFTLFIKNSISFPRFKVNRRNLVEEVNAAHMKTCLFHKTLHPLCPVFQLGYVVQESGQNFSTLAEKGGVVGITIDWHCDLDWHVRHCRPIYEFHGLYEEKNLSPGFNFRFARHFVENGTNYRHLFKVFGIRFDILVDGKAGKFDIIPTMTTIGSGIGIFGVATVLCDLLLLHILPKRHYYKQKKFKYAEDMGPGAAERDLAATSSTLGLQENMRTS

Compound	inhibition [3]	inhibition [4]	inhibition [5]	inhibition [6]	inhibition [7]	further results
Cc1nc(/N=N/c2cc(S(=O)(=O)O)ccc2S(=O)(=O)O)c(COP(=O)(O)O)c(C=O)c1O [ISOPPADS]						Ratio IC50 [1]: 0.3; IC50 (P2X purinoceptor 1 [2]): 30.7 nM; IC50 (P2X purinoceptor 3): 96.2 nM
Cc1nc(/N=N/c2ccc(C(=O)O)cc2)c(COP(=O)(O)O)c(C=O)c1O						IC50 (P2X purinoceptor 7): 600 nM
Cc1nc(/N=N/c2ccc(C(=O)O)cc2)c(CCC(=O)O)c(C(=O)O)c1O			51.7%	25.7%	< 50%	
Cc1ncc(CN(CCC(=O)O)Cc2ccccc2)c(C(=O)O)c1O	inactive	inactive				
Cc1ncc(CCC(=O)O)c(C=O)c1O	22.3%	19.5%				
Cc1nc(/N=N/c2ccc(S(=O)(=O)O)cc2)c(CCC(=O)O)c(C=O)c1O			41.8%	46.5%	< 50%	
Cc1nc(/N=N/c2ccc(C(=O)O)cc2)c(CCC(=O)O)c(C=O)c1O			48.5%	56.3%	< 50%	Ratio IC50 [1]: 1.6
Cc1nc(/N=N/c2cc(S(=O)(=O)O)c3cc([N+](=O)[O-])cc(S(=O)(=O)O)c3c2)c(COP(=O)(O)O)c(C=O)c1O						IC50 (P2X purinoceptor 7): 600 nM
Cc1nc(/N=N/c2cc(S(=O)(=O)O)ccc2S(=O)(=O)O)c(CCC(=O)O)c(C=O)c1O			58.6%	40.1%	< 50%	Ratio IC50 [1]: 0.7; inhibition [8]: Dose-dependent effect; inhibition [9]: inactive

Further lines, with some results ahead:

inhibition [3]	inhibition [4]	inhibition [5]	inhibition [6]	inhibition [7]	Compound	further results
inactive	inactive				Cc1ncc(CN(CCC(=O)O)Cc2ccccc2)c(C=O)c1O	
9.3%	7.4%				Cc1ncc(/C=C/C(=O)O)c(C=O)c1O	
inactive	inactive				Cc1ncc(/C=C/C(=O)O)c(C(=O)O)c1O	
		57.6%	37.6%	< 50%	Cc1nc(/N=N/c2ccc(S(=O)(=O)O)cc2)c(CCC(=O)O)c(C(=O)O)c1O	
		60.2%	45.7%	< 50%	Cc1nc(/N=N/c2cc(S(=O)(=O)O)ccc2S(=O)(=O)O)c(CCC(=O)O)c(C(=O)O)c1O	
15.2%	14.8%				Cc1ncc(CCC(=O)O)c(C(=O)O)c1O	
20.1%	13.2%				Cc1ncc(COP(=O)(O)O)c(C=O)c1O [PYRIDOXAL PHOSPHATE ANHYDROUS]	IC50 (P2X purinoceptor 1 [10]): 10000 nM
